Assay results as given in ChEMBL document CHEMBL4808187, “Antiarrhythmic Hit to Lead Refinement in a Dish Using Patient-Derived iPSC Cardiomyocytes” (J Med Chem, 2021).
Activity calls are given as the source filed them. The rule behind the calls is not given here.

Key:
[1] = Antiarrhythmic activity in hiPSC-CMs assessed as dose for induction of early after depolarizations; details: human, ipsc-cm
Cytochrome P450 3A5 = Cytochrome P450 3A5 (Homo sapiens, UniProt P20815); experiment: Drug metabolism assessed as human CYP3A5-mediated metabolism per ug protein; assay type: ADME; details: recombinant enzyme
[2] = Cmax in Sprague-Dawley rat at 5 mg/kg, iv measured upto 25 hrs by LCMS analysis; assay type: ADME, organism-based; parameters: route intravenous, dose 5 mg/kg, time <=25; details: in vivo
iPSC-CM = experiment: (§1) Antiarrhythmic activity in patient-derived hiPSC-CMs carrying LQT3 mutation assessed as cessation dose for cell beating; assay type: functional; details: Homo sapiens
[3] = Tmax in Sprague-Dawley rat at 25 mg/kg, po measured upto 25 hrs by LCMS analysis; assay type: ADME, organism-based; details: in vivo
[4] = Half life in Sprague-Dawley rat at 25 mg/kg, po measured upto 25 hrs by LCMS analysis; assay type: ADME, organism-based; details: in vivo
[5] = Antiarrhythmic activity in hiPSC-CMs assessed as cessation dose of cell beating; details: human, ipsc-cm
[6] = Antiarrhythmic activity in patient-derived hiPSC-CMs carrying LQT3 mutation assessed as shortening of action potential duration; assay type: functional, Homo sapiens; details: ipsc-cm
[7] = Cmax in Sprague-Dawley rat at 25 mg/kg, po measured upto 25 hrs by LCMS analysis; assay type: ADME, organism-based; parameters: route oral, dose 25 mg/kg, time <=25; details: in vivo
[8] = Antiarrhythmic activity in patient-derived hiPSC-CMs carrying LQT3 mutation assessed as shortening dose of action potential; assay type: functional, Homo sapiens, iPSC-CM
[9] = Half life in Sprague-Dawley rat at 5 mg/kg, iv measured upto 25 hrs by LCMS analysis; assay type: ADME, organism-based; details: in vivo
[10] = Tmax in Sprague-Dawley rat at 5 mg/kg, iv measured upto 25 hrs by LCMS analysis; assay type: ADME, organism-based; details: in vivo
[11] = AUC in Sprague-Dawley rat at 5 mg/kg, iv measured upto 25 hrs by LCMS analysis; assay type: ADME, organism-based; parameters: route intravenous, dose 5 mg/kg, time <=25; details: in vivo
[12] = Oral bioavailability in Sprague-Dawley rat at 25 mg/kg measured upto 25 hrs by LCMS analysis; assay type: ADME, organism-based; details: in vivo
[13] = Inhibition of potassium channel (unknown origin) expressed in CHO cells assessed as reduction in potassium current by automated patch clamp method; assay type: cell-based
[14] = Antiarrhythmic activity in hiPSC-CMs assessed as prolongation of action potential; parameters: species or system Homo sapiens, iPSC-CM
Cytochrome P450 2D6 = Cytochrome P450 2D6 (Homo sapiens, UniProt P10635); experiment: Drug metabolism assessed as human CYP2D6-mediated metabolism per ug protein; assay type: ADME; details: recombinant enzyme
[15] = AUC in Sprague-Dawley rat at 25 mg/kg, po measured upto 25 hrs by LCMS analysis; assay type: ADME, organism-based; parameters: route oral, dose 25 mg/kg, time <=25; details: in vivo
Cytochrome P450 3A4 = Cytochrome P450 3A4 (Homo sapiens, UniProt P08684); experiment: Drug metabolism assessed as human CYP3A4-mediated metabolism per ug protein; assay type: ADME; details: recombinant enzyme
[16] = Metabolic stability in human liver microsomes assessed as half life at 50 uM measured upto 60 mins by HPLC method; assay type: ADME, Microsome
Outline: (§2)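 Human liver microsomes (0.4–0.5 mg protein) or S-9 (1 mg) with 50 μM compound in 50 mM potassium phosphate pH 7.4 plus NADPH-generating system, 37 °C shaking for 0, 7, 15, 30, 60 min; stopped with cold acetonitrile; HPLC C18, isocratic water/acetonitrile with 0.05% TFA, UV 275.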

[17] = Metabolic stability in human liver S9 fraction assessed as compound remaining at 50 uM after 1 hr by HPLC method; assay type: ADME, subcellular; details: read-out: Stabilty; outline: as §2
[18] = Toxicity in ip dosed BALB/c mouse assessed as lethal dose; assay type: organism-based; details: in vivo
[19] = Metabolic stability in human liver microsomes assessed as compound remaining at 50 uM after 1 hr by HPLC method; assay type: ADME, Microsome; details: read-out: Stabilty; outline: as §2
[20] = Toxicity in BALB/c mouse assessed as central nervous system effects at 100 mg/kg, ip; assay type: organism-based; details: in vivo
[21] = Toxicity in BALB/c mouse assessed as lethargy at 100 mg/kg, ip monitored for 30 mins; assay type: organism-based; details: in vivo, 0.5 h
[22] = as §1; assay type: functional, Homo sapiens, iPSC-CM
Homo sapiens [23] = species: Homo sapiens; experiment: Selectivity index, ratio of IC50 for sodium channel (unknown origin) expressed in HEK cells assessed as reduction in peak sodium current to IC50 for sodium channel (unknown origin) expressed in HEK cells assessed as reduction in late inward sodium current; assay type: cell-based
[24] = Inhibition of sodium channel (unknown origin) expressed in HEK cells assessed as reduction in late inward sodium current by automated patch clamp method; assay type: cell-based; details: Homo sapiens, HEK293
[25] = Antiarrhythmic activity in patient-derived hiPSC-CMs carrying LQT3 mutation assessed as fold shortening of action potential duration relative to control; assay type: functional, Homo sapiens, iPSC-CM
[26] = Inhibition of sodium channel (unknown origin) expressed in HEK cells assessed as reduction in peak sodium current by automated patch clamp method; assay type: cell-based; details: Homo sapiens, HEK293
[27] = Metabolic stability in human liver S9 fraction assessed as half life at 50 uM measured upto 60 mins by HPLC method; assay type: ADME, subcellular; outline: as §2
[28] = Toxicity in BALB/c mouse assessed as behavioral effects at 100 mg/kg, ip monitored for 30 mins; assay type: organism-based; details: in vivo, 0.5 h
Outline: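 Adult male BALB/c mice, four per compound, 100 mg/kg i.p.; behaviour (lethargy, immobilization, seizures, shaking) observed for 30 min; lethality recorded at 24 h.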

[29] = Chemical stability in pH 3 phosphate buffer assessed as half life at 100 uM by RP-HPLC analysis; assay type: physicochemical
[30] = Antiarrhythmic activity in hiPSC-CMs assessed as fold prolongation of action potential relative to control; details: human, ipsc-cm
[31] = Chemical stability in pH 7.4 phosphate buffer assessed as half life at 100 uM by RP-HPLC analysis; assay type: physicochemical
Homo sapiens [32] = species: Homo sapiens; experiment: Selectivity index, ratio of IC50 for potassium channel (unknown origin) expressed in CHO cells assessed as reduction in potassium current to IC50 for sodium channel (unknown origin) expressed in HEK cells assessed as reduction in late inward sodium current
[33] = Potency index, ratio of mexiletine EC50 to test compound EC50 for antiarrhythmic activity in hiPSC-CMs expressing LQT3 mutation assessed as shortening of action potential duration; assay type: functional, Homo sapiens, iPSC-CM
[34] = Homo sapiens, iPSC-CM, read-out: EC50

Cytochrome P450 3A5, sequence (P20815 whole entry): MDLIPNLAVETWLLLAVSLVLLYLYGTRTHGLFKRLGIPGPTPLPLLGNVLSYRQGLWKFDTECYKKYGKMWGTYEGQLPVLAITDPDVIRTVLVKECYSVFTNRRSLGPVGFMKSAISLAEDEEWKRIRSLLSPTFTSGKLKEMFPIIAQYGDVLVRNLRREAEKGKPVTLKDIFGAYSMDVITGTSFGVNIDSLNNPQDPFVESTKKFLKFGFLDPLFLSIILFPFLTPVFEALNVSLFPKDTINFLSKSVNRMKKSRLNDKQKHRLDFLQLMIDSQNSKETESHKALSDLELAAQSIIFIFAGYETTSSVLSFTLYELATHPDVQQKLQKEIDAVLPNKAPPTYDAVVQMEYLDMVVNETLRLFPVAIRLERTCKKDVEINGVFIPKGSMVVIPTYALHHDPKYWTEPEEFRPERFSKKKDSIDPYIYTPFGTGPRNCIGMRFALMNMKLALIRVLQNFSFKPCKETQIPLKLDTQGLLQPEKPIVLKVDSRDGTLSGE
Cytochrome P450 3A4, sequence (P08684 whole entry): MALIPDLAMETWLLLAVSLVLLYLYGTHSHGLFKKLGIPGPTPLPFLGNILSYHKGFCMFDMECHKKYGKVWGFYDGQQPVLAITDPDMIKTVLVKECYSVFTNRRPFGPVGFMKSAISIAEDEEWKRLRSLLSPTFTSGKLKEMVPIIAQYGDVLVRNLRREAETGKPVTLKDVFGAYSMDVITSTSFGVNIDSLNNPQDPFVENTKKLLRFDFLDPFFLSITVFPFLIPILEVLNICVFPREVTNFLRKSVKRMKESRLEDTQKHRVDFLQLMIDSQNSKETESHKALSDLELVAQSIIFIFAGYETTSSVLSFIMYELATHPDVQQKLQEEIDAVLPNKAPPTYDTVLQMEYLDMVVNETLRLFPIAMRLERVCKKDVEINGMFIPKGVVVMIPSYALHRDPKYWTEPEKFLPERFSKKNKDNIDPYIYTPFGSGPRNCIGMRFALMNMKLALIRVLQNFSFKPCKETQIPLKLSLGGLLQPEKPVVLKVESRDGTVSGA
Cytochrome P450 2D6, sequence (P10635 whole entry): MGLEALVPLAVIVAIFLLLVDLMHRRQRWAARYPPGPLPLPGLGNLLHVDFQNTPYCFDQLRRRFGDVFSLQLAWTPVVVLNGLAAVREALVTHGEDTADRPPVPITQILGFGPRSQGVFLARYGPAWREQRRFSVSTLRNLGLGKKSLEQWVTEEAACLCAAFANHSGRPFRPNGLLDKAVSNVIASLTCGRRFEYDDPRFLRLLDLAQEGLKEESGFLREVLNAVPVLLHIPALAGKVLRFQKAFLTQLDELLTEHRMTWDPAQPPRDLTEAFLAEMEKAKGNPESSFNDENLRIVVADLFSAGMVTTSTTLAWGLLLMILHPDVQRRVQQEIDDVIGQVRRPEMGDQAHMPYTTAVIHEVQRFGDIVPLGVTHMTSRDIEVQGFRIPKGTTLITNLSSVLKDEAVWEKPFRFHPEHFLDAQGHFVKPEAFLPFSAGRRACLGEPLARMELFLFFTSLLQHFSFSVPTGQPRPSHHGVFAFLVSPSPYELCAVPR

SMILES: Cc1cccc(C)c1OCC(C)N (configuration not stated) [MEXILETINE]
- Activity [1]: 200 µM
- Drug metabolism (Cytochrome P450 3A5): 48.8 pmol/min
- Cmax [2]: 289 ng/mL
- Activity (iPSC-CM): inactive
- Tmax [3]: 1 h
- t1/2 [4]: 11 h
- Activity [5]: Not Active
- EC50 ([6]; read-out: EC50): 1.8 µM
- Cmax [7]: 167 ng/mL
- Activity [8]: 22 µM
- t1/2 [9]: 10.6 h
- Tmax [10]: 0.17 h
- AUC [11]: 447 ng·h/mL
- bioavailability [12]: 37%
- IC50 [13]: 53.7 µM
- EC50 [14, 34]: 20.4 µM
- Drug metabolism (Cytochrome P450 2D6): 6 pmol/min
- AUC [15]: 839 ng·h/mL
- Drug metabolism (Cytochrome P450 3A4): 46.2 pmol/min

SMILES: Cc1ccccc1OC[C@@H](N)c1ccccc1.Cl
- half-life at 50 µM [16]: 2.27 h
- remaining at 1 h, 50 µM [17]: > 95%

SMILES: Cc1cc(C)cc(OC[C@@H](N)c2ccccc2)c1.Cl
- LD50 [18]: > 200 mg/kg
- remaining at 1 h, 50 µM [19]: > 95%
- Activity [20]: Toxic
- remaining at 1 h, 50 µM [17]: > 95%
- Activity [21]: Toxic

SMILES: Cl.NC(COc1cc(C(F)(F)F)cc(C(F)(F)F)c1)c1ccccc1 (configuration not stated)
- Activity [1]: Not Active
- Activity [22]: 66 µM
- Ratio IC50 (Homo sapiens [23]): 19.4
- Activity [5]: 133 µM
- EC50 ([6]; read-out: EC50): 23.1 µM
- IC50 [24]: 1.03 µM
- Activity [8]: 22 µM
- fold change (FC) [25]: 1.208
- IC50 [13]: 7.16 µM
- EC50 ([14]; ipsc-cm): Not Active
- IC50 [26]: 20 µM

SMILES: Cc1cccc(C)c1OC[C@@H](C)N [(R)-MEXILETINE]
- Activity [1]: 200 µM
- Activity (iPSC-CM): inactive
- remaining at 1 h, 50 µM [19]: > 95%
- Activity [5]: Not Active
- EC50 ([6]; read-out: EC50): 0.96 µM
- Activity [8]: 7.4 µM
- remaining at 1 h, 50 µM [17]: > 95%
- IC50 [13]: 84 µM
- IC50 [26]: 129 µM

SMILES: Cc1cc(C)cc(OC[C@H](N)c2ccccc2)c1.Cl
- LD50 [18]: > 200 mg/kg
- half-life at 50 µM [27]: 16.9 h
- half-life at 50 µM [16]: 6.77 h
- Activity [28]: Non-Toxic

SMILES: Cc1cccc(C)c1OC[C@H](C)N [(S)-MEXILETINE]
- Activity [1]: 200 µM
- Activity (iPSC-CM): inactive
- remaining at 1 h, 50 µM [19]: > 95%
- Activity [5]: Not Active
- EC50 ([6]; read-out: EC50): 0.8 µM
- Activity [8]: 22 µM
- remaining at 1 h, 50 µM [17]: > 95%
- IC50 [13]: 54.3 µM
- IC50 [26]: 128 µM

SMILES: COCCNC(COc1cccc(C)c1C)c1ccccc1.Cl (racemic)
- Activity [1]: Not Active
- Activity [22]: 200 µM
- Ratio IC50 (Homo sapiens [23]): 34.5
- Activity [5]: Not Active
- EC50 ([6]; read-out: EC50): 5.73 µM
- IC50 [24]: 0.747 µM
- Activity [8]: 133 µM
- fold change (FC) [25]: 1.508
- half-life at 100 µM [29]: > 720 h
- Activity [30]: Not Active
- half-life at 100 µM [31]: > 720 h
- IC50 [13]: 27.6 µM
- IC50 [26]: 25.8 µM

SMILES: Cc1cc(C)cc(OCC(N)c2ccccc2)c1.Cl (racemic)
- Activity [1]: Not Active
- Drug metabolism (Cytochrome P450 3A5): Metabolite_Notdetected
- Ratio IC50 (Homo sapiens [32]): 31
- Activity [22]: 66 µM
- Activity [5]: 66 µM
- EC50 ([6]; read-out: EC50): < 0.8 µM
- IC50 [24]: 0.2 µM
- Activity [8]: 7.4 µM
- fold change (FC) [25]: 1.279
- half-life at 100 µM [31]: > 720 h
- IC50 [13]: 6.2 µM
- EC50 ([14]; ipsc-cm): Not Active
- Drug metabolism (Cytochrome P450 2D6): 6.9 pmol/min
- Drug metabolism (Cytochrome P450 3A4): Metabolite_Notdetected
- IC50 [26]: 20.1 µM

SMILES: COc1ccc(C(N)COc2c(C)cccc2C)cc1.Cl (configuration not stated)
- Activity [1]: Not Active
- Activity [22]: 66 µM
- Activity [5]: 66 µM
- EC50 [6]: Not Active
- Ratio EC50 [33]: 7
- Activity [8]: 7.4 µM
- fold change (FC) [25]: 1.425
- EC50 ([14]; ipsc-cm): Not Active

SMILES: Cc1ccccc1OCC(N)c1ccccc1.Cl (racemic)
- half-life at 100 µM [29]: > 360 h
- half-life at 100 µM [31]: > 720 h

SMILES: Cc1cccc(C)c1OCC(C)NCCc1ccccc1.Cl (configuration not stated)
- Activity [1]: 22 µM
- Activity [22]: 7.4 µM
- Activity [5]: 133 µM
- EC50 [6]: Not Active
- Ratio EC50 [33]: 28
- Activity [8]: 2.5 µM
- fold change (FC) [25]: 1.706
- EC50 [14, 34]: 2.5 µM

SMILES: Cl.NC(COc1ccccc1C(F)(F)F)c1ccccc1 (racemic)
- Activity [1]: Not Active
- Drug metabolism (Cytochrome P450 3A5): 42.6 pmol/min
- Cmax [2]: 250 ng/mL
- Ratio IC50 (Homo sapiens [32]): 36.1
- Activity [22]: 66 µM
- Tmax [3]: 1.5 h
- t1/2 [4]: 6.5 h
- Activity [5]: 66 µM
- EC50 ([6]; read-out: EC50): < 0.8 µM
- Cmax [7]: 226 ng/mL
- IC50 [24]: 1.04 µM
- Activity [8]: 22 µM
- fold change (FC) [25]: 1.783
- t1/2 [9]: 3.2 h
- Tmax [10]: 0.17 h
- half-life at 100 µM [29]: > 360 h
- AUC [11]: 544 ng·h/mL
- bioavailability [12]: 38%
- half-life at 100 µM [31]: > 720 h
- IC50 [13]: 37.5 µM
- EC50 ([14]; ipsc-cm): Not Active
- Drug metabolism (Cytochrome P450 2D6): 43.6 pmol/min
- AUC [15]: 1008 ng·h/mL
- Drug metabolism (Cytochrome P450 3A4): 15.4 pmol/min
- IC50 [26]: 41.1 µM

SMILES: Cc1ccccc1OC[C@H](N)c1ccccc1.Cl
- half-life at 50 µM [27]: 6.8 h
- half-life at 50 µM [16]: 6.08 h
